Laboratory results taken from ChEMBL document CHEMBL1133361, “Synthesis and biological activity of peptidyl aldehyde urokinase inhibitors” (Bioorg Med Chem Lett, 2000).

Assays:
[1] = Apparent terminal elimination half-life in rat plasma after administration of 50 mg/kg dose through subcutaneous route; format: ADME, organism-based; design: dose 50 mg/kg, route subcutaneous; conditions: sc
Outline: (§1)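 Rats (n=3) received 50 mg/kg subcutaneously. Plasma was sampled over 24 h after dosing the parent aldehyde, or over 30 h after dosing its carbonate prodrug, with parent and prodrug measured. Levels were quantified by solid-phase extraction and HPLC mass spectrometry, and half-life and Cmax were taken from the concentration-time profile.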

[2] = target: Urokinase-type plasminogen activator (Homo sapiens, UniProt P00749); test: The compound was tested in vitro for its inhibitory activity against human urokinase enzyme, activity expressed as IC50
[3] = Area under curve in dog after administration of 20 mg/kg dose through peroral route; format: ADME, organism-based, Canis lupus familiaris; design: dose 20 mg/kg, route oral; conditions: in vivo, po
Outline: (§2)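 Conscious dogs (n=3) were given a single 20 mg/kg oral dose. Plasma drug levels were quantified by solid-phase extraction followed by HPLC mass spectrometry, and elimination half-life, Cmax and AUC were derived from the plasma concentration-time profile.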

[4] = target: Plasminogen (Homo sapiens, UniProt P00747); test: The compound was tested in vitro for its inhibitory activity against human Plasmin enzyme, activity expressed as IC50
Sequence of Plasminogen (P00747 97-580 limits assumed): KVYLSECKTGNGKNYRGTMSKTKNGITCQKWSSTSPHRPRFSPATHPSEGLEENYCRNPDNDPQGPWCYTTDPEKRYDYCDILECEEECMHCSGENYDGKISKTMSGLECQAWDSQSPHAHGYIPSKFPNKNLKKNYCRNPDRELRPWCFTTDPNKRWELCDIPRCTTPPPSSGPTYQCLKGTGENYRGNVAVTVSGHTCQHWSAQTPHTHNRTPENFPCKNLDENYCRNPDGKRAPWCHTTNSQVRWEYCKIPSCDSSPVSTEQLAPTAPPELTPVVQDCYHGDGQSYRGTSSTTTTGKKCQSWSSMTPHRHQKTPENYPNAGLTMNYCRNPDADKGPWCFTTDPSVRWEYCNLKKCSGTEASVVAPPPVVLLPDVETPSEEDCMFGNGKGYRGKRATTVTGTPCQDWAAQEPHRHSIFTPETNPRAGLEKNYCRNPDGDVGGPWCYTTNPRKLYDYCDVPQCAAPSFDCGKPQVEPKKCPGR
Sequence of Plasminogen (P00747 581-810 limits assumed): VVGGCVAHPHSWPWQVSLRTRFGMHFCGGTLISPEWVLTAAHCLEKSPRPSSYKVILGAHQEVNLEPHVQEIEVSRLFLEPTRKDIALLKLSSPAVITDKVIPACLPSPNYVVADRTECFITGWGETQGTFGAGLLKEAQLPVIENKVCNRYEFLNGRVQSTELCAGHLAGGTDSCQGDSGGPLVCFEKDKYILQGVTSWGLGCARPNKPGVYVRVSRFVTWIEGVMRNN

[5] = Maximum concentration in rat plasma after administration of 50 mg/kg dose through subcutaneous route; conditions: sc
[6] = Maximum concentration in dog after administration of 20 mg/kg dose through peroral route; format: ADME, organism-based, Canis lupus familiaris; design: dose 20 mg/kg, route oral; conditions: in vivo, po; outline: as §2
[7] = Total concentration in rat plasma after administration of 50 mg/kg dose through subcutaneous route; conditions: sc
[8] = Area under curve in rat plasma after administration of 50 mg/kg dose through subcutaneous route; conditions: sc
[9] = Maximum concentration in rat plasma after administration of 50 mg/kg dose through subcutaneous route; format: ADME, organism-based; design: dose 50 mg/kg, route subcutaneous; conditions: sc; outline: as §1
[10] = target: Tissue-type plasminogen activator (Homo sapiens, UniProt P00750); test: The compound was tested in vitro for its inhibitory activity against human t-PA enzyme, activity expressed as IC50
Sequence of Tissue-type plasminogen activator (P00750 whole entry): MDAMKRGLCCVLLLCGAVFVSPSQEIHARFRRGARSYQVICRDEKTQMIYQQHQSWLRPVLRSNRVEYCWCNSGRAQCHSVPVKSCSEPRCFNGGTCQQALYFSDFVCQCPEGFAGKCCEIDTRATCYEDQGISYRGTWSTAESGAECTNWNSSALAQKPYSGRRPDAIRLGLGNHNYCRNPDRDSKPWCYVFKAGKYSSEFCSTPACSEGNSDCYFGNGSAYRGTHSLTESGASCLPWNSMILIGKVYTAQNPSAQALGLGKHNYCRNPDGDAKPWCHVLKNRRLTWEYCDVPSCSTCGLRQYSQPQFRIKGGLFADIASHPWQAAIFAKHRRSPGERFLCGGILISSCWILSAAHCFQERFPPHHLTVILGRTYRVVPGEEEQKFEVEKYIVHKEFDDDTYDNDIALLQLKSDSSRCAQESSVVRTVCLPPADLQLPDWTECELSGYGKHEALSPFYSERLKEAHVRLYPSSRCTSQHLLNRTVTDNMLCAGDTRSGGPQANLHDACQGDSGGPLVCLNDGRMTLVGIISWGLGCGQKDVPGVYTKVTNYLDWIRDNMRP
Outline: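 Human t-PA (1 nM final) was tested for cleavage of chromogenic substrate Pefachrome t-PA. IC50 was taken as the inhibitor concentration giving 50% inhibition of substrate cleavage.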

[11] = Apparent terminal elimination half-life in rat plasma after administration of 50 mg/kg dose through subcutaneous route; conditions: sc
[12] = Apparent terminal elimination half-life in dog after administration of 20 mg/kg dose through peroral route; format: ADME, organism-based, Canis lupus familiaris; design: dose 20 mg/kg, route oral; conditions: in vivo, po; outline: as §2
[13] = Apparent terminal elimination half-life in rat plasma after administration of 50 mg/kg dose through subcutaneous route; conditions: sc; remark: listed apart in the source

| Compound | IC50 [2] [nM] | IC50 [4] [nM] | IC50 [10] [nM] | further results |
| --- | --- | --- | --- | --- |
| CC(C)COC(=O)N[C@H](CO)C(=O)N[C@@H](C)C(=O)N[C@H]1CCCN(C(=N)N)C1O.O=C(O)C(F)(F)F (some centres not stated) | 23.1 | 1460 | > 2500 | half-life [1]: 5 h; AUC [3]: 38900 ng·h/mL; Cmax [5]: 4700 ng/mL; Cmax [6]: 22900 ng/mL; Tmax [7]: 2.33 h; AUC [8]: 44500 ng·h/mL; Cmax [9]: 4700 ng/mL; half-life [11]: 5 h; half-life [12]: 0.85 h |
| C[C@H](NC(=O)[C@@H](CO)NS(=O)(=O)Cc1ccccc1)C(=O)N[C@H]1CCCN(C(=N)N)C1O (some centres not stated) | 5.1 | 275 | > 2500 | – |
| C[C@@H](NC(=O)[C@@H](CO)NC(=O)OCc1ccccc1)C(=O)N[C@H]1CCCN(C(=N)N)C1O (some centres not stated) | > 2500 | > 2500 | > 2500 | – |
| C[C@H](NC(=O)[C@@H](CO)NC(=O)OCc1ccccc1)C(=O)N[C@H]1CCCN(C(=N)N)C1O (some centres not stated) | – | 904 | > 2500 | – |
| C[C@H](NC(=O)[C@@](C)(CO)NC(=O)OCc1ccccc1)C(=O)N[C@H]1CCCN(C(=N)N)C1O (some centres not stated) | > 2500 | > 2500 | > 2500 | – |
| CC(C)COC(=O)N[C@H](COC(=O)O)C(=O)N[C@@H](C)C(=O)N[C@H]1CCCN(C(=N)N)C1O.O=C(O)C(F)(F)F (some centres not stated) | – | – | – | half-life [13]: 10.7 h; Cmax [5]: 2300 ng/mL; Tmax [7]: 2.67 h; AUC [8]: 38600 ng·h/mL |
| N=C(N)N1CCC[C@H](NC(=O)C2CCN2C(=O)[C@@H](CO)NC(=O)OCc2ccccc2)C1O (some centres not stated) | 11 | 482 | > 2500 | – |
| C[C@H](NC(=O)[C@@H](CO)NS(=O)(=O)c1ccccc1)C(=O)N[C@H]1CCCN(C(=N)N)C1O (some centres not stated) | – | 1170 | > 2500 | – |
| C[C@H](NC(=O)[C@@H](CO)NS(=O)(=O)CCc1ccccc1)C(=O)N[C@H]1CCCN(C(=N)N)C1O (some centres not stated) | 3.1 | 367 | > 2500 | – |
| N=C(N)N1CCCC(NC(=O)[C@H]2CCCN2C(=O)C(CO)NC(=O)OCc2ccccc2)C1O (some centres not stated) | – | 125 | > 2500 | – |
| CC(O)[C@@H](NC(=O)OCc1ccccc1)C(=O)N[C@@H](C)C(=O)N[C@H]1CCCN(C(=N)N)C1O (some centres not stated) | 261 | 699 | > 2500 | – |
| N=C(N)N1CCC[C@@H](NC(=O)[C@H]2CCCCN2C(=O)[C@@H](CO)NC(=O)OCc2ccccc2)C1O (some centres not stated) | 101 | – | > 2500 | – |
